{
  "source": "ChEMBL document CHEMBL1125197",
  "about": "“Studies on uricosuric diuretics. 4. Three-dimensional structure-activity relationships and receptor mapping of (aryloxy)acetic acid diuretics” (1991)",
  "data": [
    {"system": "Rattus norvegicus", "test": "Diuretic activity after peroral administration of 100 mg/Kg in rats", "type": "functional, Urine", "how_it_was_run": "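Seven-week-old Wistar–Imamichi rats, fasted 24 h, in groups of five matched for urine output; forced urination before dosing. Oral dose of 100 mg/kg, suspended in physiological saline with 3% gum arabic at 25 mL/kg. Controls received vehicle alone. Animals kept fasted in separate metabolic cages, with urine collected for 6 h. Urine volume expressed as % of control (100%).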", "units": {"Relative activity": "%"}, "values": [
      {"smiles": "O=C(O)COc1cc2oc3ccccc3c(=O)c2cc1Cl", "Relative activity": 200},
      {"smiles": "O=C(O)COc1ccc(C(=O)c2cccs2)c(Cl)c1Cl", "note": "[TICRYNAFEN]", "Relative activity": 160},
      {"smiles": "O=C(c1cccs1)c1cc2c(c(Cl)c1Cl)O[C@@H](C(=O)O)C2", "Relative activity": "<100"},
      {"smiles": "O=C(O)C1Cc2c(c(Cl)cc3c(-c4ccccc4)noc23)O1", "note": "(stereo not drawn)", "Relative activity": 120},
      {"smiles": "C[C@]1(c2ccccc2)Cc2cc(OCC(=O)O)c(Cl)c(Cl)c2C1=O", "Relative activity": 350},
      {"smiles": "O=C(O)C1Oc2c(Cl)cc3c(-c4ccccc4)noc3c2O1", "note": "(stereo not drawn)", "Relative activity": 160},
      {"smiles": "O=C(c1cccs1)c1cc2c(c(Cl)c1Cl)OC(C(=O)O)C2", "note": "(racemic)", "Relative activity": 350},
      {"smiles": "C[C@@]1(c2ccccc2)Cc2cc(OCC(=O)O)c(Cl)c(Cl)c2C1=O", "Relative activity": 200},
      {"smiles": "O=C(O)COc1ccc2c(-c3ccccc3F)noc2c1Cl", "Relative activity": 250},
      {"smiles": "O=C(O)C1Cc2c(c(Cl)c(Cl)c3nc(-c4ccccc4)oc23)O1", "note": "(stereo not drawn)", "Relative activity": 450},
      {"smiles": "O=C(O)C1Cc2cc3c(-c4ccccc4)noc3c(Cl)c2O1", "note": "(stereo not drawn)", "Relative activity": 300},
      {"smiles": "O=C(c1cccs1)c1cc2c(c(Cl)c1Cl)O[C@H](C(=O)O)C2", "Relative activity": 400},
      {"smiles": "O=C(O)C1Cc2cc3c(=O)c4ccccc4oc3c(Cl)c2O1", "note": "(stereo not drawn)", "Relative activity": 200},
      {"smiles": "O=C(O)C1Oc2cc3c(-c4ccccc4)noc3c(Cl)c2O1", "note": "(stereo not drawn)", "Relative activity": 450},
      {"smiles": "CC1(c2ccccc2)Cc2cc(OCC(=O)O)c(Cl)c(Cl)c2C1=O", "note": "(racemic) [INDACRINONE]", "Relative activity": 300},
      {"smiles": "O=C(O)C1Cc2c(c(Cl)cc3c(=O)c4ccccc4oc23)O1", "note": "(stereo not drawn)", "Relative activity": 300},
      {"smiles": "O=C(O)COc1cc2c(=O)c3ccccc3oc2cc1Cl", "Relative activity": 200},
      {"smiles": "O=C(O)C1Cc2cc(-c3noc4ccccc34)c(Cl)c(Cl)c2O1", "note": "(stereo not drawn)", "Relative activity": 300}
    ]}
  ]
}
